# Source: PubChem BioAssay
# TRPC4 block: TRPC4 (mouse) channel inhibition; Q9QUQ5; HEK293 TRPC4beta/mu-opioid, DAMGO-evoked Fluo4 calcium flux; stronger effect = lower value; B-score at 10 µM; actives 0.39% (n = 300,000);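 active means B-score over 3 SD under the library average, no early fluorescence shift, positive overall ratio signal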
#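 Test system – stable TRPC4beta/mu-opioid receptor HEK293 cells · Probe or stimulus – DAMGO, a submaximal dose followed by a maximal one · Dosing – one concentration per compound · Signal – Fluo4 calcium fluorescence by kinetic imaging, 5 s 1 Hz baseline · Evaluation – per-well B score of integrated baseline-normalized Fluo4 ratio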
# TRPC4 potent: TRPC4 (mouse) allosteric potentiation; HEK293 TRPC4beta/mu-opioid, DAMGO EC20, Fluo-4 Ca2+ flux; stronger effect = higher value; Q9QUQ5; B-score at 10 µM; actives 0.42% (n = 310,000);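 active means B-score of calcium response area above 5 SD of library B-scores, with initial fluorescence ratio within 5 SD of library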
# TRPC6 inhibitor: inhibitors of mouse TRPC6 channel; actives 1.1% (n = 310,000); B-score at 10 µM; HEK293-TRPC6, membrane potential dye, ACh-evoked depolarization; stronger effect = lower value; Q61143;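 active means B-score under library mean minus 3 SD, initial fluorescence not abnormally high, positive integrated signal ratio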;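 further: B-score derived from integrated fluorescence ratio over the kinetic read; more negative B-score means stronger inhibition of depolarization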
# Target sequence (Q61143 whole entry, looked up): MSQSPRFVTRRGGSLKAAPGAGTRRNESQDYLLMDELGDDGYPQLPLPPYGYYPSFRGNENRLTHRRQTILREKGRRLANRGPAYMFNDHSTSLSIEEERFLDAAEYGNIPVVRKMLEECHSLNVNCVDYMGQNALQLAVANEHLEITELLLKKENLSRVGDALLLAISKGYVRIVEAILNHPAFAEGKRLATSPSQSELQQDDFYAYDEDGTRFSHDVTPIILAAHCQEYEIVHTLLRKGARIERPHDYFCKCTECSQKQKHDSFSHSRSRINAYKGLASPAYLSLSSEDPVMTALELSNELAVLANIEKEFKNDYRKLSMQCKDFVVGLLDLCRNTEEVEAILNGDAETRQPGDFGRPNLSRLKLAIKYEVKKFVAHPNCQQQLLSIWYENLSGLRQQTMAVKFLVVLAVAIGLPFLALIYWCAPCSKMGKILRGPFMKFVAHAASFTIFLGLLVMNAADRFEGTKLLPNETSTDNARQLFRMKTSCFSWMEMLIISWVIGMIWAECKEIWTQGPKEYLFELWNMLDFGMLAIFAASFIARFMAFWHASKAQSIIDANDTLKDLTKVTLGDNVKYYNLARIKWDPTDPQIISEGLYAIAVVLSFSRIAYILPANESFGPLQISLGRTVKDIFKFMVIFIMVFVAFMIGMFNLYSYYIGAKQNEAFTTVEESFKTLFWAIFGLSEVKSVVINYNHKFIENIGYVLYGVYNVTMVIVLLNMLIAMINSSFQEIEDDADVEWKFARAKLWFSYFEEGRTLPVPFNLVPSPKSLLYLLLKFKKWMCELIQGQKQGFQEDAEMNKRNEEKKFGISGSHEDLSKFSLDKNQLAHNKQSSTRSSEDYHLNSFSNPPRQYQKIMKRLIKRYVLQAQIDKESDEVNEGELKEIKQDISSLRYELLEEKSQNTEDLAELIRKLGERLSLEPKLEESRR
# TRPC4 agonist: TRPC4 (mouse) channel activation; HEK293 TRPC4beta/mu-opioid, Fluo4 calcium fluorescence; stronger effect = higher value; B-score at 10 µM; actives 0.49% (n = 310,000); Q9QUQ5; AID 2237;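 active means B-score above 5 SD of library B-scores, and initial fluorescence ratio not above library mean plus 5 SD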;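 further: positive B-score marks a calcium rise read as TRPC4 activation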
#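 Material: HEK293 stable line with TRPC4beta plus mu-opioid receptor; technique: Fluo4 calcium-sensitive dye fluorescence, kinetic, 1 Hz baseline; timing: Fluo4 dye loading 45 min at room temperature, 110 s recording; controls: assay buffer as low control, maximal DAMGO as high control; read-out: integrated baseline-normalised fluorescence ratio, converted to per-well B score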
# TRPC6 act: activators of mouse TRPC6 channel | actives 0.13% (n = 310,000) | AID 2550 | Q61143 | HEK293-TRPC6 membrane potential dye fluorescence; stronger effect = higher value | B-score at 10 µM;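 active means B-score of the integrated fluorescence ratio above library mean plus 3 SD, and starting fluorescence ratio within library mean plus 5 SD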;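 further: higher score means more depolarization so channel activation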
# TRPC4 spec 2: second selectivity test of TRPC6 inhibitors: effect on mouse TRPC4 | shares compounds with TRPC6 inhibitor | HEK293 TRPC4/MOR, membrane potential dye fluorescence; channel activated by saturating DAMGO dose | inhibition, % at 10 µM | actives 42% (n = 920) | AID 2776;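 active means compounds whose fluorescence signal differed from control wells by over 3 SD, either direction, in both duplicate plates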
# TRPC4 spec: tests whether TRPC6 inhibitors also affect mouse TRPC4; shares compounds with TRPC6 inhibitor; HEK293 TRPC4/mu-opioid, membrane potential fluorescence; activity change, negative = inhibition, % at 10 µM; actives 61% (n = 920); AID 2777;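 active means rise or fall in signal beyond 3 SD of buffer-only wells in both replicate plates, either sign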;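 further: integrated kinetic ratio of fluorescence range over baseline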
# HEK293 MPD ctr 2-1: parental HEK293 nonspecific activity of TRPC6 inhibitors, second screen. shares compounds with TRPC6 inhibitor. actives 31% (n = 920). signal change vs control, % at 10 µM. parental HEK293 membrane potential dye fluorescence; maximal acetylcholine challenge after compound addition;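 active means membrane potential signal moving either way by over 3 SD of the maximum-effect control, in both duplicate plates, meaning non-specific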
# HEK293 MPD ctr-1: checks TRPC6 inhibitor effects in parental HEK293 cells. shares compounds with TRPC6 inhibitor. parental HEK293 membrane potential dye fluorescence. membrane potential signal change, % at 10 µM. actives 60% (n = 920). AID 2780;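 active means membrane potential signal shifting up or down by more than 3 SD of buffer-only wells, on both duplicate plates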
# HEK293 MPD ctr-2: counter-screen for TRPC6 modulators: effect in parental HEK293 cells. shares compounds with TRPC6 inhibitor. membrane potential dye fluorescence. membrane potential signal change, % at 10 µM. actives 51% (n = 2,400);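 active means membrane potential signal moves up or down beyond 5 SD from buffer-only wells, on both duplicate plates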
# HEK293 MPD ctr 2-2: parental HEK293 nonspecific activity of TRPC6 modulators, second screen; shares compounds with TRPC6 inhibitor; membrane potential dye fluorescence; after compound, maximal acetylcholine stimulation; actives 14% (n = 2,400); inhibition, % at 10 µM;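 active means membrane potential signal drops by more than 5 SD from the mean control signal, in both duplicate plates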
# TRPC4 ctr mod: mouse TRPC4 off-target activity of TRPC6 modulators | actives 69% (n = 2,400) | percent change from control (negative = decrease, positive = increase), % at 10 µM | shares compounds with TRPC6 inhibitor | AID 488927 | HEK293 TRPC4/mu-opioid, membrane potential fluorescence;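 active means membrane potential signal moved up or down beyond 5 SD of buffer control wells, in both duplicate plates, actives on both sides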
# TRPC4/MOR inh 2: mouse TRPC4 off-target activity of TRPC6 modulators, second screen; shares compounds with TRPC6 inhibitor; inhibition, % at 10 µM; HEK293 TRPC4/mu-opioid, membrane potential dye fluorescence; stimulated with maximal-effect DAMGO; actives 55% (n = 2,400); AID 488928;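 active means drop in membrane potential signal beyond 5 SD of the control wells in both duplicate plates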;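 further: TRPC4 counter screen for TRPC6 hits run under conditions tuned for TRPC6 not TRPC4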
# TRPC6 block conf: confirmation of mouse TRPC6 inhibitors | shares compounds with TRPC6 inhibitor | HEK293-TRPC6, membrane potential dye, ACh-evoked depolarization | inhibition, % at 10 µM | actives 43% (n = 3,300);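 active means fluorescence ratio falls more than 5 SD below the full-stimulation control mean, in both duplicate runs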;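 further: integrated fluorescence ratio of peak minus minimum over baseline after agonist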
# TRPC6 act conf: mouse TRPC6 activator confirmation; actives 11% (n = 2,800); shares compounds with TRPC6 inhibitor; activation, % at 10 µM; HEK293-TRPC6 membrane potential dye fluorescence, FDSS;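 active means ratio signal rise beyond 5 SD above unstimulated control wells' mean, seen in both duplicate runs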
# Numbers stand for hits; . = inactive; / = not tested or not shown; + = active, no number. The list is not random: actives were taken first. Their share in the collection is about 2.3%.
SMILES,TRPC4 block,TRPC4 potent,TRPC6 inhibitor,TRPC4 agonist,TRPC6 act,HEK293 MPD ctr-2,HEK293 MPD ctr 2-2,TRPC4 ctr mod,TRPC4/MOR inh 2,TRPC6 block conf,TRPC6 act conf,others
Cc1ccc(C)c(N2CCN(c3ccncc3N)CC2)c1,.,.,-6.5,.,.,.,.,.,52%,.,.,
Cc1ccc2nc3ccc(N4CCCC4)nn3c(=O)c2c1,.,.,-6.9,.,.,/,/,/,/,.,.,TRPC4 spec 2=.;TRPC4 spec=-25%;HEK293 MPD ctr 2-1=42%;HEK293 MPD ctr-1=-324%
c1cc2c3c(cccc3c1)C(N1CCCCC1)=N2,.,.,-11,.,.,-195%,78%,-52%,93%,76%,.,
O=C(O)CCC(=O)N1CCN(Cc2ccc3c(c2)OCO3)CC1,.,.,-6.83,.,.,/,/,/,/,.,.,TRPC4 spec 2=.;TRPC4 spec=.;HEK293 MPD ctr 2-1=.;HEK293 MPD ctr-1=.
CN(C)S(=O)(=O)c1cccc(NC(=O)COC(=O)c2cccn2C)c1,.,.,.,.,.,/,/,/,/,/,/,
CCOC(=O)c1c(NC(=O)COC(=O)CCOc2ccc(OCC)cc2)sc(C(=O)N(C)C)c1C,.,61,.,.,12.5,279.0%,.,165.0%,71.5%,.,124.0%,
COc1ccccc1C1CCN(C(=O)c2ccc(Cl)cc2)CC1,.,.,.,.,.,/,/,/,/,/,/,
O=C(CN1CCOc2ccccc21)N1CCN(c2cccc(Cl)c2)CC1,.,.,-5.5,.,.,.,.,.,36%,.,.,
Cc1ccc(S(=O)(=O)N(Cc2ccc(F)cc2)Cc2ccco2)cc1,.,.,.,.,.,/,/,/,/,/,/,
CCCCCCC(=O)N1CCCC(c2nc(-c3cccc(OC)c3)no2)C1 (stereo not given),.,.,-5.86,.,.,.,.,10.5%,30.5%,64.5%,/,
O=C(COc1ccccc1)NCCSc1ccccc1,.,.,-5.8,.,.,.,.,8.5%,.,.,/,
CCOC(=O)N1CCC(c2cc(=O)n3[nH]c(-c4ccccc4)cc3n2)CC1,.,.,.,.,.,/,/,/,/,/,/,
COc1ccc(-n2c(-c3ccc(Cl)cc3)c[n+]3c2CCc2ccccc2-3)cc1,.,.,-5.1,.,.,-123.0%,.,-17.0%,42.5%,.,.,
Cc1nc(CNC(=O)CC2C(=O)NCCN2Cc2ccoc2)nc2c1CCCC2 (stereo not given),.,.,.,.,.,/,/,/,/,/,/,
O=C(CN(C(=O)CNC(=O)c1cccs1)c1ccccc1)NC1CCCCC1,.,.,.,.,.,/,/,/,/,/,/,
CNc1ccccc1NC(=O)C1CCCN1C(=O)OCc1ccccc1 (stereo not given),.,.,.,.,.,/,/,/,/,/,/,
CCOC(=O)CNS(=O)(=O)c1ccc(S(=O)(=O)N2CCCC2)cc1,.,.,-7.85,.,.,/,/,/,/,.,.,TRPC4 spec 2=.;TRPC4 spec=.;HEK293 MPD ctr 2-1=.;HEK293 MPD ctr-1=.
COc1ccc(-c2nc3cccc(C)n3c2NCC2CCCO2)cc1O (stereo not given),.,.,-6,.,.,-232%,.,-42%,46%,45%,.,
CCOC(=O)c1cnc2ccc(OCC)cc2c1N1CCN(C)CC1,.,.,-5.5,.,.,-110%,.,-18%,43%,.,.,
CCN(CC)CCC(O)(c1ccccc1)C1CCCCC1 (stereo not given),.,.,.,.,.,/,/,/,/,/,/,
COc1ccc2occ(C(=O)c3coc4ccc(O)c(CN(C)C)c34)c2c1,.,.,-13,.,.,-146%,.,-34%,84%,67%,.,
Cc1ccc(N=CC2=C(O)CC(C)(C)CC2=O)nc1,.,.,.,.,.,/,/,/,/,/,/,
COc1ccc(C(CNC(=O)c2oc3c(Cl)cccc3c2C)N2CCCC2)cc1 (stereo not given),.,.,.,.,.,/,/,/,/,/,/,
COc1cc(/C=N/n2cnnc2)ccc1OCC(=O)N1CCOCC1,.,.,-7.2,.,.,-334%,.,-54%,44%,46%,.,
CSc1nc(C(=O)N2CCCC(C(=O)c3ccc(Cl)cc3)C2)cs1 (stereo not given),.,.,-5.9,.,.,138%,.,33%,.,.,/,
SMILES,TRPC4 block,TRPC4 potent,TRPC6 inhibitor,TRPC4 agonist,TRPC6 act,HEK293 MPD ctr-2,HEK293 MPD ctr 2-2,TRPC4 ctr mod,TRPC4/MOR inh 2,TRPC6 block conf,TRPC6 act conf,others
Cc1cc(Cl)ccc1C(=O)C1CCCN(C(=O)c2cnsn2)C1 (stereo not given),.,.,-6.7,.,.,/,/,/,/,.,/,TRPC4 spec 2=.;TRPC4 spec=26%;HEK293 MPD ctr 2-1=.;HEK293 MPD ctr-1=18%
Cc1ccc(-c2c[n+](CC(=O)N3c4ccccc4Sc4ccccc43)c3n2CCC3)cc1,.,.,-5.9,.,.,.,.,-14%,.,71%,.,
COC(=O)c1ccc(COC(=O)C(CCSC)NC(=O)COc2ccccc2)cc1 (stereo not given),.,.,.,.,.,/,/,/,/,/,/,
COc1ccc(CC(=S)NCCc2ccccc2)cc1,.,.,.,.,.,/,/,/,/,/,/,
CN(C)CCCN(C(=O)c1ccco1)c1nc2c(F)cc(F)cc2s1,.,.,-7.1,.,.,-158%,.,-34%,82%,52%,.,
S=C(NCCCN1CCOCC1)Nc1ccc(Cl)cc1Cl,.,.,-5.3,.,.,.,.,.,.,.,.,
CCCN1CCN(CCCNC(=S)Nc2ccc(OC)cc2)CC1,.,.,.,.,.,/,/,/,/,/,/,
